# Several values for one entry are separate records, joined by “and”; a condition that tells them apart may be missing. Identical values can stand only once.
# Tests used:
# Endothelin-1 receptor [1] = biological target: T1, Endothelin-1 receptor (Rattus norvegicus, UniProt P26684); test: Binding affinity for endothelin A receptor by measuring its ability to displace [125I]ET1 from prolactin secreting rat pituitary cells(MMQ); type: cell-based, Pituitary gland cell
# T1 sequence (P26684 whole entry): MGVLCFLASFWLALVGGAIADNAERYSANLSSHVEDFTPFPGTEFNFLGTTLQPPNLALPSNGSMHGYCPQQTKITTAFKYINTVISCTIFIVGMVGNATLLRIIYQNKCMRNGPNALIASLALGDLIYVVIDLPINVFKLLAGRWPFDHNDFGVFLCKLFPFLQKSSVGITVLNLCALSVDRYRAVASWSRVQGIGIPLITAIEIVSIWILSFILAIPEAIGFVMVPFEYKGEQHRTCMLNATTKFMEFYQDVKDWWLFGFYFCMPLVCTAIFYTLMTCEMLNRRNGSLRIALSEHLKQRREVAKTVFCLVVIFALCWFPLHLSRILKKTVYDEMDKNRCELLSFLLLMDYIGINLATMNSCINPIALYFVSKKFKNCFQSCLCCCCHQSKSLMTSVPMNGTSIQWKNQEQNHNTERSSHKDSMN
# [2] = Pharmacokinetic profile Cmax was evaluated in rats; type: ADME, organism-based; conditions: rat, in vivo
# How it was run: (§1)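 Male Sprague-Dawley rats, n = 4 per group, 10 mg/kg iv (jugular slow bolus) or oral gavage, 10 mg/mL in ethanol–propylene glycol–D5W (20:30:50) with 1 equiv NaOH. Tail-vein plasma taken 0.1 (iv only) to 12 h, assayed by HPLC after extraction. AUC by trapezoidal rule extrapolated to infinity; T1/2 from terminal rate constant; F as oral/iv AUC.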
# [3] = Bioavailability in rat; type: ADME, organism-based; conditions: in vivo; how it was run: as §1
# [4] = biological target: T2, Endothelin receptor type B (Homo sapiens, UniProt P24530); test: Tested for binding affinity for human Endothelin B receptor by measuring its ability to displace [125I]ET-3 from chinese hamster ovary cells(CHO); type: cell-based
# T2 sequence (P24530 whole entry): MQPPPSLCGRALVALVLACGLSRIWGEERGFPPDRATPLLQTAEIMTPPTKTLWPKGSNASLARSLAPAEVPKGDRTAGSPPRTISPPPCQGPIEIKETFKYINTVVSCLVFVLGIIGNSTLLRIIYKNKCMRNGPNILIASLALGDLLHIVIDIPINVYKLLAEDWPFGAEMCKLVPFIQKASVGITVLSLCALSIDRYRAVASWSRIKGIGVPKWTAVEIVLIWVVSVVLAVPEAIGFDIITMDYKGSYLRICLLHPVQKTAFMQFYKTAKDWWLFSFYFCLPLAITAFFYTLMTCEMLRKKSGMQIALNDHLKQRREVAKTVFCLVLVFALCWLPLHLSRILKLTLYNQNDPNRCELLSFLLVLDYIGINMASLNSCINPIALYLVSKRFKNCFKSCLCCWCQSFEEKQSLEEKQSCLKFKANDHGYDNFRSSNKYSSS
# [5] = Pharmacokinetic profile-half life was evaluated in rats upon oral administration; type: ADME, organism-based; conditions: rat, in vivo; how it was run: as §1
# [6] = Pharmacokinetic profile AUC was evaluated in rats; type: ADME, organism-based; set-up: concentration or dose not given beside the values; conditions: rat, in vivo; how it was run: as §1
# [7] = Pharmacokinetic profile-half life was evaluated in rats upon intravenous administration; type: ADME, organism-based; conditions: rat, in vivo; how it was run: as §1
# Endothelin-1 receptor [8] = biological target: T3, Endothelin-1 receptor (Homo sapiens, UniProt P25101); test: Tested for binding affinity for human Endothelin A receptor by measuring its ability to displace [125I]ET1 from chinese hamster ovary cells(CHO); type: cell-based
# T3 sequence (P25101 whole entry): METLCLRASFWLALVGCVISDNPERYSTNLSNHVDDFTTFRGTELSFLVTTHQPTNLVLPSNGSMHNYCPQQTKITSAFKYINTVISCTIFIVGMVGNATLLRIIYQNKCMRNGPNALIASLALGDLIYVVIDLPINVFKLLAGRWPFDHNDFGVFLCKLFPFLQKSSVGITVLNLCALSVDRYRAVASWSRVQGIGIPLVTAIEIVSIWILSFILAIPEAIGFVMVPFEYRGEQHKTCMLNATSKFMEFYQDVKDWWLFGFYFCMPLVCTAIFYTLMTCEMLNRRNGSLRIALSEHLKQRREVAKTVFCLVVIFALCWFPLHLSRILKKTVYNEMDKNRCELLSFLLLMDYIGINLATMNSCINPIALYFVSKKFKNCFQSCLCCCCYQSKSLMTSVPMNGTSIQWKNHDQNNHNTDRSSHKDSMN
IC50 (Endothelin-1 receptor [1]),SMILES,further results
2.5 nM,CCCCN(CCCC)C(=O)CN1C[C@H](c2ccc3c(c2)OCO3)[C@@H](C(=O)O)[C@@H]1CCc1cccn1C,
2.5 nM,CCCCC[C@H]1[C@H](C(=O)O)[C@@H](c2ccc3c(c2)OCO3)CN1CC(=O)N(CCCC)CCCC,
0.38 nM and 0.72 nM,CCCCN(CCCC)C(=O)CN1C[C@H](c2ccc3c(c2)OCO3)[C@@H](C(=O)O)[C@@H]1CCc1ccccn1,Cmax [2]: 580 ng/mL; bioavailability [3]: 21.1%; IC50 [4]: 32000 nM; half-life [5]: 8.8 h; AUC [6]: 780 ng·h/mL; half-life [7]: 2.8 h; IC50 (Endothelin-1 receptor [8]): 0.29 nM
9.9 nM,C=CCCC[C@H]1[C@H](C(=O)O)[C@@H](c2ccc3c(c2)OCO3)CN1CC(=O)N(CCCC)CCCC,
3.3 nM,C/C=C(\C)CC[C@H]1[C@H](C(=O)O)[C@@H](c2ccc3c(c2)OCO3)CN1CC(=O)N(CCCC)CCCC,
4.8 nM,C/C=C/CC[C@H]1[C@H](C(=O)O)[C@@H](c2ccc3c(c2)OCO3)CN1CC(=O)N(CCCC)CCCC,
3 nM,CCCCN(CCCC)C(=O)CN1C[C@H](c2ccc3c(c2)OCO3)[C@@H](C(=O)O)[C@@H]1CC(C)CCC (some centres not stated),
22 nM,CCCCN(CCCC)C(=O)CN1C[C@H](c2ccc3c(c2)OCO3)[C@@H](C(=O)O)[C@@H]1CCC(CC)CC,
2.7 nM,CCCCN(CCCC)C(=O)CN1C[C@H](c2ccc3c(c2)OCO3)[C@@H](C(=O)O)[C@@H]1CCc1ccco1,
1.05 nM,CCCCN(CCCC)C(=O)CN1C[C@H](c2ccc3c(c2)OCO3)[C@@H](C(=O)O)[C@@H]1CCc1nc(C)c(C)o1,
1.3 nM,CCCCN(CCCC)C(=O)CN1C[C@H](c2ccc3c(c2)OCO3)[C@@H](C(=O)O)[C@@H]1CCC=C(C)C,
13 nM,CCCCN(CCCC)C(=O)CN1C[C@H](c2ccc3c(c2)OCO3)[C@@H](C(=O)O)[C@@H]1CCC1OC(C)C(C)O1 (some centres not stated),

# Continued, compound first:
SMILES,IC50 (Endothelin-1 receptor [1]),further results
CCCCN(CCCC)C(=O)CN1C[C@H](c2ccc3c(c2)OCO3)[C@@H](C(=O)O)[C@@H]1CCC1CCOCC1,10 nM,
CCCCN(CCCC)C(=O)CN1C[C@H](c2ccc3c(c2)OCO3)[C@@H](C(=O)O)[C@@H]1CCN1CCCCC1=O,2 nM,
C/C=C\C(C)(C)C[C@H]1[C@H](C(=O)O)[C@@H](c2cc(OC)c3c(c2)OCO3)CN1CC(=O)N(CCCC)CCCC,0.41 nM,Cmax [2]: 660 ng/mL; bioavailability [3]: 27.8%; IC50 [4]: 39700 nM; half-life [5]: 3.94 h; AUC [6]: 2090 ng·h/mL; half-life [7]: 1.5 h; IC50 (Endothelin-1 receptor [8]): 0.29 nM
CCCCN(CCCC)C(=O)CN1C[C@H](c2ccc3c(c2)OCO3)[C@@H](C(=O)O)[C@@H]1CCN1CCCC1=O,0.42 nM,Cmax [2]: 16 ng/mL; bioavailability [3]: 0.3%; IC50 [4]: 18000 nM; AUC [6]: 9 ng·h/mL; half-life [7]: 1.4 h; IC50 (Endothelin-1 receptor [8]): 0.17 nM
CCCCN(CCCC)C(=O)CN1C[C@H](c2ccc3c(c2)OCO3)[C@@H](C(=O)O)[C@@H]1CCn1ccccc1=O,2.2 nM,
CCCCN(CCCC)C(=O)CN1C[C@H](c2ccc3c(c2)OCO3)[C@@H](C(=O)O)[C@@H]1CC(CCC)CCC,6 nM,
CCCCN(CCCC)C(=O)CN1C[C@H](c2ccc3c(c2)OCO3)[C@@H](C(=O)O)[C@@H]1CC(C)(C)C1OCCO1,1.4 nM,
CCCCN(CCCC)C(=O)CN1C[C@H](c2ccc3c(c2)OCO3)[C@@H](C(=O)O)[C@@H]1CCCCC(F)(F)F,4 nM,
CCCCN(CCCC)C(=O)CN1C[C@H](c2ccc3c(c2)OCO3)[C@@H](C(=O)O)[C@@H]1CCC1OCCCO1,3.3 nM,
CCCCN(CCCC)C(=O)CN1C[C@H](c2ccc3c(c2)OCO3)[C@@H](C(=O)O)[C@@H]1CCC1CCCCO1 (some centres not stated),1.8 nM,
